Tests used:
[1] = Phytotoxicity against Glycine max (soybean) assessed as growth inhibition at 7.5 g/ha post-emergence treatment measured after 15 days by crop-selectivity assay; type: organism-based; details: in vivo, read-out: GI
[2] = Phytotoxicity against Oryza sativa (rice) assessed as growth inhibition at 15 g/ha post-emergence treatment measured after 15 days by crop-selectivity assay; type: organism-based; details: in vivo, read-out: GI
[3] = Phytotoxicity against Brassica rapa subsp. oleifera assessed as growth inhibition at 30 g/ha post-emergence treatment measured after 15 days by crop-selectivity assay; type: organism-based; details: in vivo, read-out: GI
[4] = Phytotoxicity against Oryza sativa (rice) assessed as growth inhibition at 150 g/ha pre-emergence treatment measured after 15 days by crop-selectivity assay; type: organism-based; details: in vivo, read-out: GI
Setaria viridis [5] = assay: Herbicidal activity against Setaria viridis (green foxtail) assessed as weed growth inhibition at 75 g/ha pre-emergence treatment […]; type: functional; details: read-out: GI
Outline: (§1)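 Pot-grown plants in the greenhouse, in clay soil (pH 6.5, 1.6% organic matter, 37.3% clay, CEC 12.1 cmol/kg). Compound was made up as a 100 g/L emulsified concentrate (DMF, Tween-80), diluted in water and sprayed at 75 g ai/ha. Pre-emergence spraying was 24 h after sowing; post-emergence at two-leaf (dicots) or one-leaf (monocots) stage. Untreated and DMF controls. Percent growth inhibition scored visually 15 days post-treatment.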

[6] = Phytotoxicity against Gossypium (cotton) assessed as growth inhibition at 15 g/ha post-emergence treatment measured after 15 days by crop-selectivity assay; type: organism-based; details: in vivo, read-out: GI
Abutilon theophrasti [7] = assay: Herbicidal activity against Abutilon theophrasti (velvetleaf) assessed as weed growth inhibition at post-emergence treatment […]; type: functional, organism-based; outline: as §1
[8] = Phytotoxicity against Oryza sativa (rice) assessed as growth inhibition at 75 g/ha pre-emergence treatment measured after 15 days by crop-selectivity assay; type: organism-based; details: in vivo, read-out: GI
[9] = Phytotoxicity against Zea mays (maize) assessed as growth inhibition at 7.5 g/ha post-emergence treatment measured after 15 days by crop-selectivity assay; type: organism-based; details: in vivo, read-out: GI
Outline: (§2)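 Compounds were formulated as 100 g/L emulsifiable concentrates, with DMF as solvent and Tween-80 as emulsifier, then diluted in water to the required rate. They were sprayed on pot-grown plants in a greenhouse, in clay soil (pH 6.5, 1.6% organic matter, 37.3% clay, CEC 12.1 cmol/kg). Untreated and DMF-treated plants served as controls. Percent growth inhibition was scored visually 15 days after treatment.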

Abutilon theophrasti [10] = assay: Herbicidal activity against Abutilon theophrasti (velvetleaf) assessed as weed growth inhibition at 75 g/ha post-emergence treatment […]; type: functional; details: read-out: GI; outline: as §1
Gossypium [11] = assay: Phytotoxicity against Gossypium (cotton) assessed as growth inhibition at 7.5 g/ha pre-emergence treatment measured after 15 days by crop-selectivity assay; type: organism-based; details: in vivo, other, 360 h
[12] = Phytotoxicity against Oryza sativa (rice) assessed as growth inhibition at 30 g/ha post-emergence treatment measured after 15 days by crop-selectivity assay; type: organism-based; details: in vivo, read-out: GI
Gossypium [13] = assay: Phytotoxicity against Gossypium (cotton) assessed as growth inhibition at 150 g/ha pre-emergence treatment measured after 15 days by crop-selectivity assay; type: organism-based; details: in vivo, other, 360 h
[14] = Phytotoxicity against Zea mays (maize) assessed as growth inhibition at 30 g/ha post-emergence treatment measured after 15 days by crop-selectivity assay; type: organism-based; details: in vivo, read-out: GI; outline: as §2
Glycine max [15] = assay: Phytotoxicity against Glycine max (soybean) assessed as growth inhibition at 7.5 g/ha pre-emergence treatment measured after 15 days by crop-selectivity assay; type: organism-based; details: in vivo, other, 360 h
Digitaria sanguinalis [16] = assay: Herbicidal activity against crabgrass Digitaria sanguinalis(hairy crabgrass) assessed as weed growth inhibition at 75 g/ha post-emergence treatment […]; type: functional; details: read-out: GI; outline: as §1
Echinochloa crus-galli [17] = assay: Herbicidal activity against Echinochloa crus-galli (barnyard grass) (barnyard grass) assessed as weed growth inhibition at 75 g/ha pre-emergence treatment […]; type: functional; details: read-out: GI; outline: as §1
[18] = Phytotoxicity against Triticum aestivum (wheat) assessed as growth inhibition at 150 g/ha pre-emergence treatment measured after 15 days by crop-selectivity assay; type: organism-based; details: in vivo, read-out: GI
Setaria viridis [19] = assay: Herbicidal activity against Setaria viridis (green foxtail) assessed as weed growth inhibition at 75 g/ha post-emergence treatment […]; type: functional; details: read-out: GI; outline: as §1
Gossypium [20] = assay: Phytotoxicity against Gossypium (cotton) assessed as growth inhibition at 75 g/ha pre-emergence treatment measured after 15 days by crop-selectivity assay; type: organism-based; details: in vivo, other, 360 h
[21] = Phytotoxicity against Brassica rapa subsp. oleifera assessed as growth inhibition at 150 g/ha pre-emergence treatment measured after 15 days by crop-selectivity assay; type: organism-based; details: in vivo, read-out: GI
[22] = Phytotoxicity against Oryza sativa (rice) assessed as growth inhibition at 30 g/ha pre-emergence treatment measured after 15 days by crop-selectivity assay; type: organism-based; details: in vivo, read-out: GI
[23] = Phytotoxicity against Gossypium (cotton) assessed as growth inhibition at 7.5 g/ha post-emergence treatment measured after 15 days by crop-selectivity assay; type: organism-based; details: in vivo, read-out: GI
[24] = test system: Brassica rapa subsp. oleifera; assay: Phytotoxicity against Brassica rapa subsp. oleifera assessed as growth inhibition at 15 g/ha pre-emergence treatment measured after 15 days by crop-selectivity assay; type: organism-based; details: in vivo, other, 360 h
Abutilon theophrasti [25] = assay: Herbicidal activity against Abutilon theophrasti (velvetleaf) assessed as weed growth inhibition at 75 g/ha pre-emergence treatment […]; type: functional; details: read-out: GI; outline: as §1
Amaranthus blitum = assay: Herbicidal activity against Amaranthus blitum assessed as weed growth inhibition at 75 g/ha post-emergence treatment […]; type: functional; details: read-out: GI; outline: as §1
[26] = Phytotoxicity against Oryza sativa (rice) assessed as growth inhibition at 15 g/ha pre-emergence treatment measured after 15 days by crop-selectivity assay; type: organism-based; details: in vivo, read-out: GI
[27] = Phytotoxicity against Brassica rapa subsp. oleifera assessed as growth inhibition at 15 g/ha post-emergence treatment measured after 15 days by crop-selectivity assay; type: organism-based; details: in vivo, read-out: GI
Chenopodium album [28] = assay: Herbicidal activity against fat hen Chenopodium album assessed as weed growth inhibition at 75 g/ha post-emergence treatment […]; type: functional; details: read-out: GI; outline: as §1
Chenopodium album [29] = assay: Herbicidal activity against fat hen Chenopodium album assessed as weed growth inhibition at 75 g/ha pre-emergence treatment […]; type: functional; details: read-out: GI; outline: as §1
[30] = Phytotoxicity against Brassica rapa subsp. oleifera assessed as growth inhibition at 75 g/ha pre-emergence treatment measured after 15 days by crop-selectivity assay; type: organism-based; details: in vivo, read-out: GI
[31] = Phytotoxicity against Glycine max (soybean) assessed as growth inhibition at 15 g/ha post-emergence treatment measured after 15 days by crop-selectivity assay; type: organism-based; details: in vivo, read-out: GI
Digitaria sanguinalis [32] = assay: Herbicidal activity against crabgrass Digitaria sanguinalis(hairy crabgrass) assessed as weed growth inhibition at 75 g/ha pre-emergence treatment […]; type: functional; details: read-out: GI; outline: as §1
Glycine max [33] = assay: Phytotoxicity against Glycine max (soybean) assessed as growth inhibition at 30 g/ha pre-emergence treatment measured after 15 days by crop-selectivity assay; type: organism-based; details: in vivo, other, 360 h
Triticum aestivum = assay: Phytotoxicity against Triticum aestivum (wheat) assessed as growth inhibition at 7.5 g/ha pre-emergence treatment measured after 15 days by crop-selectivity assay; type: organism-based; details: in vivo, other, 360 h; outline: as §2
[34] = Phytotoxicity against Gossypium (cotton) assessed as growth inhibition at 30 g/ha post-emergence treatment measured after 15 days by crop-selectivity assay; type: organism-based; details: in vivo, read-out: GI
[35] = Phytotoxicity against Brassica rapa subsp. oleifera assessed as growth inhibition at 7.5 g/ha post-emergence treatment measured after 15 days by crop-selectivity assay; type: organism-based; details: in vivo, read-out: GI
Echinochloa crus-galli [36] = assay: Herbicidal activity against Echinochloa crus-galli (barnyard grass) (barnyard grass) assessed as weed growth inhibition at 75 g/ha post-emergence treatment […]; type: functional; details: read-out: GI; outline: as §1
[37] = Phytotoxicity against Glycine max (soybean) assessed as growth inhibition at 30 g/ha post-emergence treatment measured after 15 days by crop-selectivity assay; type: organism-based; details: in vivo, read-out: GI

SMILES: C#CCN1C(=O)COc2cc(F)c(N3C(=O)C4=C(CCCC4)C3=O)cc21 [FLUMIOXAZIN]
- inhibition at 360 h [1]: > 10%
- inhibition at 360 h [2]: > 10%
- inhibition at 360 h [3]: > 10%
- inhibition at 360 h [4]: > 10%
- inhibition of growth at 75 g/ha (Setaria viridis [5]): > 80%
- inhibition at 360 h [6]: > 10%
- IC50 (Abutilon theophrasti [7]): 1 g/ha
- inhibition at 360 h [8]: > 10%
- inhibition at 360 h [9]: > 10%
- inhibition of growth at 75 g/ha (Abutilon theophrasti [10]): > 80%
- growth inhibition (GI) (Gossypium [11]): Non-toxic
- inhibition at 360 h [12]: > 10%
- growth inhibition (GI) (Gossypium [13]): Non-toxic
- inhibition at 360 h [14]: > 10%
- growth inhibition (GI) (Glycine max [15]): Non-toxic
- inhibition of growth at 75 g/ha (Digitaria sanguinalis [16]): > 80%
- inhibition of growth at 75 g/ha (Echinochloa crus-galli [17]): > 80%
- inhibition at 360 h [18]: > 10%
- inhibition of growth at 75 g/ha (Setaria viridis [19]): > 80%
- growth inhibition (GI) (Gossypium [20]): Non-toxic
- inhibition at 360 h [21]: > 10%
- inhibition at 360 h [22]: > 10%
- inhibition at 360 h [23]: > 10%
- growth inhibition (GI) [24]: Non-toxic
- inhibition of growth at 75 g/ha (Abutilon theophrasti [25]): > 80%
- inhibition of growth at 75 g/ha (Amaranthus blitum): > 80%
- inhibition at 360 h [26]: > 10%
- inhibition at 360 h [27]: > 10%
- inhibition of growth at 75 g/ha (Chenopodium album [28]): > 80%
- inhibition of growth at 75 g/ha (Chenopodium album [29]): > 80%
- inhibition at 360 h [30]: > 10%
- inhibition at 360 h [31]: > 10%
- inhibition of growth at 75 g/ha (Digitaria sanguinalis [32]): > 80%
- growth inhibition (GI) (Glycine max [33]): Non-toxic
- growth inhibition (GI) (Triticum aestivum): Non-toxic
- inhibition at 360 h [34]: > 10%
- inhibition at 360 h [35]: > 10%
- inhibition of growth at 75 g/ha (Echinochloa crus-galli [36]): > 80%
- inhibition at 360 h [37]: > 10%

SMILES: C#CCN1C(=O)COc2cc(F)c(N3C(=O)c4ccc(F)cc4C3=O)cc21
- inhibition at 360 h [1]: > 10%
- inhibition at 360 h [2]: > 10%
- inhibition at 360 h [3]: > 10%
- inhibition at 360 h [4]: > 10%
- inhibition of growth at 75 g/ha (Setaria viridis [5]): > 80%
- inhibition at 360 h [6]: > 10%
- IC50 (Abutilon theophrasti [7]): 3.6 g/ha
- inhibition at 360 h [8]: > 10%
- inhibition at 360 h [9]: 1%
- inhibition of growth at 75 g/ha (Abutilon theophrasti [10]): > 80%
- growth inhibition (GI) (Gossypium [11]): Non-toxic
- inhibition at 360 h [12]: > 10%
- growth inhibition (GI) (Gossypium [13]): Non-toxic
- inhibition at 360 h [14]: > 10%
- growth inhibition (GI) (Glycine max [15]): Non-toxic
- inhibition of growth at 75 g/ha (Digitaria sanguinalis [16]): > 80%
- inhibition of growth at 75 g/ha (Echinochloa crus-galli [17]): > 80%
- inhibition at 360 h [18]: > 10%
- inhibition of growth at 75 g/ha (Setaria viridis [19]): > 80%
- growth inhibition (GI) (Gossypium [20]): Non-toxic
- inhibition at 360 h [21]: > 10%
- inhibition at 360 h [22]: > 10%
- inhibition at 360 h [23]: > 10%
- growth inhibition (GI) [24]: Non-toxic
- inhibition of growth at 75 g/ha (Abutilon theophrasti [25]): > 80%
- inhibition of growth at 75 g/ha (Amaranthus blitum): > 80%
- inhibition at 360 h [26]: 1%
- inhibition at 360 h [27]: > 10%
- inhibition of growth at 75 g/ha (Chenopodium album [28]): > 80%
- inhibition of growth at 75 g/ha (Chenopodium album [29]): > 80%
- inhibition at 360 h [30]: > 10%
- inhibition at 360 h [31]: > 10%
- inhibition of growth at 75 g/ha (Digitaria sanguinalis [32]): > 80%
- growth inhibition (GI) (Glycine max [33]): Non-toxic
- growth inhibition (GI) (Triticum aestivum): Non-toxic
- inhibition at 360 h [34]: > 10%
- inhibition at 360 h [35]: > 10%
- inhibition of growth at 75 g/ha (Echinochloa crus-galli [36]): > 80%
- inhibition at 360 h [37]: > 10%

Source: ChEMBL document CHEMBL3045292, “Synthesis and herbicidal activity of 2-(7-fluoro-3-oxo- 3,4-dihydro-2H-benzo[b][1,4]oxazin-6-yl)isoindoline-1,3-diones” (J Agric Food Chem, 2005)
